Values belong to the compound of their own block, whether it stands above or below them.
Legend:
ABHD4 [1] = target: T1, ABHD4 (Homo sapiens, UniProt Q8TB40); assay: ABPP-SILAC, in situ treatment of PC3 cells; type: cell-based; conditions: 4 h, FP-biotin probe
T1 sequence (Q8TB40 1-342): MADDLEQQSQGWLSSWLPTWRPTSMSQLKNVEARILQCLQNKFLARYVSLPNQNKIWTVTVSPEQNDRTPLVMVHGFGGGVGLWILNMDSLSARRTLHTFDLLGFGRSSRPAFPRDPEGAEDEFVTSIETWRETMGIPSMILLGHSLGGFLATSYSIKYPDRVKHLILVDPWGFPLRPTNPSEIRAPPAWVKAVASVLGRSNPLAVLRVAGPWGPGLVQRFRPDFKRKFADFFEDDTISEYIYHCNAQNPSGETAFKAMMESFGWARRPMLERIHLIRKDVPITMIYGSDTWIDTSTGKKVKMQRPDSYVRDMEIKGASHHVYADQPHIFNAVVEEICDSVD
Procedure, shortened: (§1)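 Heavy-isotope PC3 cells (RPMI plus serum, grown to confluency) get fresh medium with test compound; light cells get DMSO. Incubated 4 h at 37 °C, 5% CO2, then PBS-washed and sonicated in PBS. Proteomes (2 mg/mL) labelled with FP-biotin (2.5 µM, 1 h) or ABC45 (5 µM, 1 h), then CuAAC to biotin-azide. Heavy and light combined, streptavidin-enriched, trypsin-digested on bead, analysed by LC-MS/MS; SILAC ratios; two independent experiments.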

ABHD3 = target: T2, ABHD3 (Homo sapiens, UniProt Q8WU67); assay: ABPP-SILAC, in situ treatment of PC3 cells; type: cell-based; conditions: 4 h, FP-biotin probe
T2 sequence (Q8WU67 1-409): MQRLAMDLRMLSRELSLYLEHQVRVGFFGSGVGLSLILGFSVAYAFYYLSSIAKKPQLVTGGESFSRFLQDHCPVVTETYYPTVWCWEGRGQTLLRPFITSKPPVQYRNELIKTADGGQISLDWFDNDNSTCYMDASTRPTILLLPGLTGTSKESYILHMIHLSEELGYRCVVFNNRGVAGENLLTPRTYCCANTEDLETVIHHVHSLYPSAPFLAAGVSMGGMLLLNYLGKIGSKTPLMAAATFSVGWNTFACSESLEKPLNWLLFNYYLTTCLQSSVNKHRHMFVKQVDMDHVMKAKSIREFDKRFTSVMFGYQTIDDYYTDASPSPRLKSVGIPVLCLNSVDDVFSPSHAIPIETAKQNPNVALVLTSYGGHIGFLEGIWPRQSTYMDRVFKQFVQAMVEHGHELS
Procedure, shortened: as §1

PPT1 [2] = target: T3, PPT1 (Mus musculus, UniProt O88531); assay: In vivo gel-based ABPP of mouse tissues; conditions: C57BL6 mice, intraperitoneal, 4 h, central and peripheral tissues
T3 sequence (O88531 28-306): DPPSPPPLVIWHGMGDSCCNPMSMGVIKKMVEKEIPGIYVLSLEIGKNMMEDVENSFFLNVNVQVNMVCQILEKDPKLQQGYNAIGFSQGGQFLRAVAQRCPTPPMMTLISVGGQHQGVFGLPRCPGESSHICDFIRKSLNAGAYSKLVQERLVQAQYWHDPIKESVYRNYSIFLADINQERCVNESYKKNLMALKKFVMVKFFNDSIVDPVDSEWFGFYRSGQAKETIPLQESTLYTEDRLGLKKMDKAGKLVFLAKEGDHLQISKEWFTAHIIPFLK
Procedure, shortened: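 C57Bl/6 mice dosed intraperitoneally across 1–40 mg/kg in saline/ethanol/emulphor 18:1:1 (v/v/v), or vehicle. After 4 h, isoflurane anaesthesia, cervical dislocation and tissue harvest. Tissue proteomes (1 mg/mL) labelled with ABC45 (1 µM, 60 min) and rhodamine-azide by CuAAC, PNGaseF-treated after labelling, resolved by SDS-PAGE and scanned for fluorescence.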

PPT1 [3] = target: T4, PPT1 (Homo sapiens, UniProt P50897); assay: In situ competitive ABPP; type: cell-based; conditions: transfected HEK293T cells
T4 sequence (P50897 28-306): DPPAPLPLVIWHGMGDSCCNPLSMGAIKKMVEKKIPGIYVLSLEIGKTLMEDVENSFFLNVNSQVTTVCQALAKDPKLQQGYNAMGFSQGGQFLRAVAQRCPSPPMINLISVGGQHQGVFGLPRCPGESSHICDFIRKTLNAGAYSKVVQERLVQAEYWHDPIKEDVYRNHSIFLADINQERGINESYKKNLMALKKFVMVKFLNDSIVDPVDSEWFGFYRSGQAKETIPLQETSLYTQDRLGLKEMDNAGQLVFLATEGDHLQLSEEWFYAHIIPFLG
Procedure, shortened: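 HEK293T cells transiently transfected with human PPT1 are grown to confluency in DMEM plus serum. Treated in fresh medium with test compound or DMSO, 4 h, 37 °C, 5% CO2. Washed, sonicated in PBS, and lysates labelled with the ABC45 click probe. Rhodamine-azide added by CuAAC; PNGaseF deglycosylation for the blockade test; SDS-PAGE and in-gel fluorescence.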

Cytotoxicity = type: cell-based; conditions: read-out: cell toxicity IC50
ABHD4 [4] = target: T1, ABHD4; type: biochemical; conditions: in vitro, lysates from ABHD4-transfected HEK293T cells
serine hydrolases = assay: ABPP-SILAC serine hydrolase selectivity profile in PC3 cells; type: cell-based, human; conditions: PC3 cells in situ, 1 or 0.1 µM, 4 h; ABHD6 and CPVL
Procedure, shortened: as §1

endogenous PPT1 = target: T5, endogenous PPT1 (Homo sapiens, UniProt P50897); assay: MU-6S-Palm-βD-Glc substrate assay after in situ treatment of PC3 cells; type: cell-based; conditions: 500 nM, 4 h
T5 sequence (P50897 28-306): T4 sequence (P50897 28-306)
Procedure, shortened: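 PC3 cells (RPMI plus serum, confluent) treated in situ with test compound or DMSO for 4 h at 37 °C, 5% CO2, then washed and sonicated in PBS. Lysate PPT1 activity measured with MU-6S-Palm-βD-Glc: thioester hydrolysis, then sweet almond β-glucosidase releases 4-methylumbelliferone, read by fluorescence. Activity compared with DMSO controls; three independent experiments.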

PPT1 [5] = target: T4, PPT1; assay: ABPP-SILAC with ABC45 probe, in situ treatment of PC3 cells; type: cell-based; conditions: 1 µM, 4 h, ABC45 probe (5 µM, 1 h)
Procedure, shortened: as §1

ABHD4 [6] = target: T1, ABHD4; assay: Gel-based competitive ABPP; type: biochemical; conditions: combined transfected HEK293T lysate

inhibition of ABHD4 (ABHD4 [1]; 0.5 µM): inhibit both ABHD3 and ABHD4 | inhibition of ABHD3 (ABHD3; 0.5 µM): inhibit both ABHD3 and ABHD4
Structure (SMILES): O=C(ON1C(=O)C2CN(Cc3ccc(Oc4ccccc4)cc3)CCN2C1=O)N1CCC(c2ccccc2)CC1 (centres unmarked) [ABC47]

dose producing near-complete blockade of PPT1 (PPT1 [2]): 1 to 5 mg/kg | in situ inhibition of hPPT1 (PPT1 [3]; 200 nM): complete inhibition | 4-MU-6S-Palm-βD-Glc hydrolysis activity compared to DMSO-treated control cells (endogenous PPT1): substantial reductions | reduction in endogenous PPT1 activity (endogenous PPT1): 90%
Structure (SMILES): COc1ccc(N2CCN(C(=O)ON3C(=O)C4CN(CC5CCN(Cc6ccccc6)CC5)CCN4C3=O)CC2)cc1 (centres unmarked) [ABC44]
IC50 (Cytotoxicity): > 50 µM | effect on NAPE hydrolysis activity of ABHD4 (ABHD4 [4]): neither ABC44 (17) nor the LYPLA1/2 inhibitor JJH254 (7) altered | cross-reactive serine hydrolase activities (serine hydrolases): two of the >40 quantified SH activities

inhibition of PPT1 (PPT1 [5]): more than 90% | inhibition of ABHD4 (ABHD4 [1]; 1 µM): completely inhibited | blockade of ABC45 reactivity of recombinant human PPT1 (PPT1 [3]; 5 µM, 4 h): blocked | inhibition of ABHD3 (ABHD3; 1 µM): ~ 80%
Structure (SMILES): COc1ccc(N2CCN(C(=O)ON3C(=O)C4CN(Cc5ccc(Oc6ccccc6)cc5)CCN4C3=O)CC2)cc1 (centres unmarked) [ABC34]
preference for ABHD4 over ABHD3 (ABHD4 [6]): preferentially inhibited ABHD4 over ABHD3
